# Measurements taken from ChEMBL document CHEMBL1127567, “Retro-binding tripeptide thrombin active-site inhibitors: discovery, synthesis, and molecular modeling” (J Med Chem, 1994).
# Square brackets hold non-standard residues; d marks the D form. Peptide text beside a SMILES is read from it. Phe(ol) = N[C@H](CO)Cc1ccccc1; Ahp = NCCCCCCC(=O)O; Ahx = NCCCCCC(=O)O; Ava = NCCCCC(=O)O; GABA = NCCCC(=O)O
# Columns and labels:
# Coagulation factor X = Coagulation factor X (Homo sapiens, UniProt P00742); test: In vitro activity against Factor Xa was determined
# Coagulation factor X, sequence (P00742 41-179 limits assumed): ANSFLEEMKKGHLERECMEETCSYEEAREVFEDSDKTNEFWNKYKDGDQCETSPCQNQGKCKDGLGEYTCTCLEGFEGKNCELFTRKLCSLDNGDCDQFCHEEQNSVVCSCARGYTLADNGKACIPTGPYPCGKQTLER
# Coagulation factor X, sequence (P00742 235-488 limits assumed): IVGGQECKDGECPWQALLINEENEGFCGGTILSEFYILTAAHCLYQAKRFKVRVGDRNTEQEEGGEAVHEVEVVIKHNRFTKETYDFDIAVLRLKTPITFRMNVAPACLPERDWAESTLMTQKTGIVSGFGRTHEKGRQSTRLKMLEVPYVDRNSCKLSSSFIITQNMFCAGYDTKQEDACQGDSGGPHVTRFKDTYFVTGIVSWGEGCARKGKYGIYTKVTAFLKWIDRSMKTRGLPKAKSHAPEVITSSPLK
# Plasminogen [1] = biological target: T1, Plasminogen (Homo sapiens, UniProt P00747); test: In vitro activity against […] was determined
# T1 sequence (P00747 97-580 limits assumed): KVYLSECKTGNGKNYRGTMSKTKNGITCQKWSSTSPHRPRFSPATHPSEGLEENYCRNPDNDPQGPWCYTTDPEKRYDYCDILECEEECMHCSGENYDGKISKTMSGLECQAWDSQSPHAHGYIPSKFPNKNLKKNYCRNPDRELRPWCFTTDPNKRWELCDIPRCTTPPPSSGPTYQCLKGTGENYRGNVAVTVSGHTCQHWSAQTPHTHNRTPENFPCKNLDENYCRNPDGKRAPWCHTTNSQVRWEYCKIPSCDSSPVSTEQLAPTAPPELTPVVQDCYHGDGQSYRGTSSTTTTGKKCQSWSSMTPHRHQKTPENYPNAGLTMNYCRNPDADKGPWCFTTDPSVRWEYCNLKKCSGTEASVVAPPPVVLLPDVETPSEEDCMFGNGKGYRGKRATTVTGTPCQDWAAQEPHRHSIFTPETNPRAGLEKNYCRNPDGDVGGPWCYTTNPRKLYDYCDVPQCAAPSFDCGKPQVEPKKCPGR
# T1 sequence (P00747 581-810 limits assumed): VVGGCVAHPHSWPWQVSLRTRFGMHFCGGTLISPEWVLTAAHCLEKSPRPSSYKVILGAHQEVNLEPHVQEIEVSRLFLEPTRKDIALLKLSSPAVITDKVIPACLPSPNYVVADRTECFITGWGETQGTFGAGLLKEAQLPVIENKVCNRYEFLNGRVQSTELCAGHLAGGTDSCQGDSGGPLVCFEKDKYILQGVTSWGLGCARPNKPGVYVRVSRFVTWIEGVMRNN
# Prothrombin [2] = biological target: T2, Prothrombin (Homo sapiens, UniProt P00734); test: In vitro activity against thrombin was determined
# Serine protease 1 = Serine protease 1 (Homo sapiens, UniProt P07477); test: In vitro activity against trypsin was determined
# Serine protease 1, sequence (P07477 whole entry): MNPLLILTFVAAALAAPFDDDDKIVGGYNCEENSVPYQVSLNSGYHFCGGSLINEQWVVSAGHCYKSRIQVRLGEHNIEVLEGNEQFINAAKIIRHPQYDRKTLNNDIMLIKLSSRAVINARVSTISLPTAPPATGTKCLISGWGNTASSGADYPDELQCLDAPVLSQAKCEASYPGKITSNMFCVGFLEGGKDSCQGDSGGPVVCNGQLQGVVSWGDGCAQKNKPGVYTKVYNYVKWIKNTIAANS
# Prothrombin [3] = biological target: T2, Prothrombin; test: In vitro activity against thrombin with 10 uM substrate s-2238 (D-Phe-Pip-Arg-pNA)
# Plasminogen [4] = biological target: T1, Plasminogen; test: In vitro activity against plasmin was determined
# Prothrombin [5] = biological target: T2, Prothrombin; test: In vitro activity against thrombin was determined, using a 10 uM substrate s-2238 (D-Phe-Pip-Arg-pNA); 20-30
# Procedure, shortened: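 Human α-thrombin (0.1 unit/mL) preincubated with inhibitor for 3 min at room temperature in pH 7.4 buffer (30 mM HEPES, 145 mM NaCl, 5 mM KCl, 1 mg/mL PEG-8000). […] Absorbance change at 405 nm followed kinetically. Values are means of at least triplicate determinations.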
IC50 (Prothrombin [3]) [µM],Structure (SMILES),further results
–,CN[C@H](Cc1ccccc1)C(=O)N1CCC[C@H]1C(=O)N[C@H](C=O)CCCN=C(N)N,IC50 (Coagulation factor X): 4 µM; IC50 (Plasminogen [1]): 0.23 µM; IC50 (Prothrombin [2]): 0.008 µM; IC50 (Serine protease 1): 0.008 µM
7.5,CC(C)C[C@H](NC(=O)[C@H](Cc1ccccc1)NC(=O)CCCCCN)C(=O)N[C@@H](CC1CCCCC1)[C@@H](O)c1nccs1,–
1.41,COC(=O)[C@H](Cc1ccccc1)NC(=O)[C@H](CC(C)C)NC(=O)[C@H](Cc1ccccc1)NC(=O)CCCNC(=N)N,–
–,CC(C)C[C@H](NC(=O)[C@H](Cc1ccccc1)NC(=O)CCCN=C(N)N)C(=O)N[C@@H](CC1CCCCC1)[C@@H](O)c1nccs1,IC50 (Coagulation factor X): 6 µM; IC50 (Plasminogen [4]): 143 µM
154,COC(=O)[C@H](Cc1ccccc1)NC(=O)[C@H](CC(C)C)NC(=O)[C@H](Cc1ccccc1)NC(=O)CCCCNC(=N)N,–
17.6,COC(=O)C(O)[C@H](CCCCN)NC(=O)[C@@H]1CCCN1C(=O)[C@@H](Cc1ccccc1)NC(=O)CCCCCN (some centres undefined),–
> 200,COC(=O)[C@H](Cc1ccccc1)NC(=O)[C@H](CC(C)C)NC(=O)[C@H](Cc1ccccc1)NC(=O)CCCCCNC(=N)N,–
> 530,CC(C)C[C@H](NC(=O)[C@@H](N)Cc1ccccc1)C(=O)N[C@@H](CC1CCCCC1)[C@@H](O)c1nccs1,–
–,COC(=O)C(O)[C@H](CCCCN)NC(=O)[C@@H]1CCCN1C(=O)[C@H](N)Cc1ccccc1 (some centres undefined),IC50 (Prothrombin [5]): 30 µM
> 333,COC(=O)[C@H](Cc1ccccc1)NC(=O)[C@H](CC(C)C)NC(=O)[C@@H](N)Cc1ccccc1 (H-Phe-Leu-Phe-OMe),–
330,COC(=O)[C@H](Cc1ccccc1)NC(=O)[C@H](CC(C)C)NC(=O)[C@H](Cc1ccccc1)NC(=O)CCCCCCN (H-[Ahp]FLF-OMe),–
80,COC(=O)[C@H](Cc1ccccc1)NC(=O)[C@H](CC(C)C)NC(=O)[C@H](Cc1ccccc1)NC(=O)CCCCCN (H-[Ahx]FLF-OMe),–
57.1,COC(=O)[C@H](Cc1ccccc1)NC(=O)[C@H](CC(C)C)NC(=O)[C@H](Cc1ccccc1)NC(=O)CCCCN (H-[Ava]FLF-OMe),–
100,CC(C)C[C@H](NC(=O)[C@H](Cc1ccccc1)NC(=O)CCCCN)C(=O)N[C@H](CO)Cc1ccccc1 (H-[Ava]FL[Phe(ol)]),–
> 300,COC(=O)[C@H](Cc1ccccc1)NC(=O)[C@H](CC(C)C)NC(=O)[C@H](Cc1ccccc1)NC(=O)CCCN (H-[GABA]FLF-OMe),–
